The results in this text go back to ChEMBL document CHEMBL1671788, “Discovery, synthesis, and structure-activity relationship development of a series of N-(4-acetamido)phenylpicolinamides as positive allosteric modulators of metabotropic glutamate receptor 4 (mGlu(4)) with CNS exposure in rats” (J Med Chem, 2011).

As usually defined, the EC50 is the concentration that produces a half-maximal response. As a reminder, the AUC(0-t) is exposure summed from dosing to a finite time, without extrapolation to infinity. Read a high AUC(0-t) as more exposure. What is called Cmax is the maximum level reached in the sampled fluid or tissue. A word on the Kp: it is tissue or fluid exposure divided by exposure in the circulation. Broadly, the Tmax is the time at which the peak concentration occurs.

In data set [1] the target is T1, Metabotropic glutamate receptor 4 (Homo sapiens, UniProt Q14833). Nature of the data set: Positive allosteric modulation of human mGluR4 expressed in CHO cells coexpressing Gqi5 assessed as calcium mobilization relative to PHCCC. The format is functional, cell-based. In a few lines:
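CHO cells stably expressing human mGlu4 with Gqi5 were plated at 30,000 cells/well and grown overnight. Cells were loaded with 1 µM Fluo-4 AM for 45 min at 37 °C in HBSS/HEPES/2.5 mM probenecid buffer. […] Ca2+ fluorescence was read (ex 470, em 540 nm). Curves were fitted with a four-parameter logistic; ≥3 independent runs in triplicate.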

The target in data set [2] is Metabotropic glutamate receptor 4 (Rattus norvegicus) (UniProt P31423). Nature of the data set: Positive allosteric modulation of rat mGluR4 expressed in CHO cells coexpressing Gqi5 assessed as calcium mobilization relative to PHCCC. It counts as functional, cell-based. Background: Calcium flux is commonly read through the fluorescence of an indicator in the cells.
Sequence of Metabotropic glutamate receptor 4 (Rattus norvegicus) (P31423 whole entry): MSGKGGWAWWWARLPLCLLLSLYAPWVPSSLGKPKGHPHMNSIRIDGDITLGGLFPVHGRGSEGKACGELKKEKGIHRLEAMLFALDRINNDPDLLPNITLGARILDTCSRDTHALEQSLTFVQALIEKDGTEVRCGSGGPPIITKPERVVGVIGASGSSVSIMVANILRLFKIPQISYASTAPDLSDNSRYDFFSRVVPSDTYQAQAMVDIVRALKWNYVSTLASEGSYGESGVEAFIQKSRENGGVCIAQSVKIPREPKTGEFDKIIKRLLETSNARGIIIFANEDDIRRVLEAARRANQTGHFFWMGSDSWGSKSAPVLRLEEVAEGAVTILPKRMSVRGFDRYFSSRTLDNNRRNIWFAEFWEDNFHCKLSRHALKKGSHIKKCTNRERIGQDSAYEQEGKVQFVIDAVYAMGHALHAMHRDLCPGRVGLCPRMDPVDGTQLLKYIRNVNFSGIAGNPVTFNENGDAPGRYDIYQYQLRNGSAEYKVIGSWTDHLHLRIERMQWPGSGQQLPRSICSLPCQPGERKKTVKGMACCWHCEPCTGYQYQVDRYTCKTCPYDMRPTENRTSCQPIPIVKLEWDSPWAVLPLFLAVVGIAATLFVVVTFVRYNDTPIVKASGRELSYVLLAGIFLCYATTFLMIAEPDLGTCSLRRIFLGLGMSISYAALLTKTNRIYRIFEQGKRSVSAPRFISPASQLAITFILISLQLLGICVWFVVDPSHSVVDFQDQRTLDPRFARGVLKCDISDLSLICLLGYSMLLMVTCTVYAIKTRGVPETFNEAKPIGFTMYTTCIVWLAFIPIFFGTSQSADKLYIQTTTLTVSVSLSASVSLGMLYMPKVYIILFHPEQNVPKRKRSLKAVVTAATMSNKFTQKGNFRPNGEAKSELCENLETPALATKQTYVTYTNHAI
Data set [3] addresses Metabotropic glutamate receptor 4 (Rattus norvegicus, UniProt P31423). Nature of the data set: Positive allosteric modulation of rat mGluR4 expressed in CHO cells coexpressing Gqi5 assessed as calcium mobilization. The format is functional, cell-based. As to conditions: read-out: EC50.
Data set [4] in a line: Plasma protein binding in Sprague-Dawley rat. It counts as ADME, cell-free. As to conditions: read-out: PPB. In a few lines:
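Equilibrium dialysis of compound spiked into rat plasma against 25 mM phosphate buffer, pH 7.4. Dialysis ran 4 h at 37 °C with shaking. Both chambers were matrix-matched, extracted with cold acetonitrile and quantified by LC/MS/MS. Triplicate within one plate.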

A further data set addresses T2, Cytochrome P450 1A2 (Homo sapiens, UniProt P05177).
T2 sequence (P05177 whole entry): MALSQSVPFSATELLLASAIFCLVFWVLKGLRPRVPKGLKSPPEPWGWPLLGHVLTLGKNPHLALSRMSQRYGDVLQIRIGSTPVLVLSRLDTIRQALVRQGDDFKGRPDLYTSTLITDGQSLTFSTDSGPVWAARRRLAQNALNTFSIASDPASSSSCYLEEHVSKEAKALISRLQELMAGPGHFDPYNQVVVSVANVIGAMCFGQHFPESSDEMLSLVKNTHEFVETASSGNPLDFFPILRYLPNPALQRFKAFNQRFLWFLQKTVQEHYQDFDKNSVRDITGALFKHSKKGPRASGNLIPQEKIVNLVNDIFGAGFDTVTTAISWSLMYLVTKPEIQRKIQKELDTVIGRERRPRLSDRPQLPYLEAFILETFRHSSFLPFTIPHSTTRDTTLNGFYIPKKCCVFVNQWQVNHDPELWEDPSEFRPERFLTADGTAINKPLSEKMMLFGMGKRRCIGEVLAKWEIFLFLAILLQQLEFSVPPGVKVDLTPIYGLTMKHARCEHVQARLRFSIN
Nature of the data set: Inhibition of human CYP1A2. In a few lines: (§1)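 Human liver microsomes (final 0.1 mg/mL) in 0.1 M potassium phosphate, pH 7.4, with a probe cocktail: phenacetin 10 µM (1A2), diclofenac 5 µM (2C9), dextromethorphan 5 µM (2D6) and midazolam 2 µM (3A4). Compound at 100 nM–30 µM final, in duplicate, preincubated 15 min at 37 °C. NADPH (1 mM) reaction ran 8 min, was quenched with cold acetonitrile, and read by LC/MS/MS (MRM). IC50 determined.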

The target of a further data set is Cytochrome P450 2C9 (Homo sapiens, UniProt P11712). Nature of the data set: Inhibition of human CYP2C9. Put shortly:
as §1

The target of the next data set is Cytochrome P450 3A4 (Homo sapiens, UniProt P08684). Nature of the data set: Inhibition of human CYP3A4. In a few lines: as §1
Sequence of Cytochrome P450 3A4 (P08684 whole entry): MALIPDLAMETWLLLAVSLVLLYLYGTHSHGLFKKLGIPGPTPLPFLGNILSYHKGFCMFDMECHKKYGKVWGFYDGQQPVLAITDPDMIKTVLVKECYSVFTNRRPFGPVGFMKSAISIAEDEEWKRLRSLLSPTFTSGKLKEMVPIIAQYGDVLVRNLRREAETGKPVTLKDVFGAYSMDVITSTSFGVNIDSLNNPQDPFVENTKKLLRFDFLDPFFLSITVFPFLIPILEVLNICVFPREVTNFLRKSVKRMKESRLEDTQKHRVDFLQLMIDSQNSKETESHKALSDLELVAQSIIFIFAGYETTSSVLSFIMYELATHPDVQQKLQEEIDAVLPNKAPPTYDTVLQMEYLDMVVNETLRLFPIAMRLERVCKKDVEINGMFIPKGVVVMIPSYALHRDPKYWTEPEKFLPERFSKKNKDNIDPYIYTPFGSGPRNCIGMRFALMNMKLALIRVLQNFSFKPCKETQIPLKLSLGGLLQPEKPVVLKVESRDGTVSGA
The target of the next data set is Cytochrome P450 2D6 (Homo sapiens, UniProt P10635). Nature of the data set: Inhibition of human CYP2D6. In a few lines:
as §1

For data set [5], the target named is Metabotropic glutamate receptor 2 (Rattus norvegicus) (UniProt P31421). Nature of the data set: Positive allosteric modulation in rat mGluR2 receptor expressed in HEK293 cells assessed as effect on thallium flux at 10 uM relative to glutamate. The format is cell-based. Put shortly:
(§2)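 HEK-293 cells co-expressing the rat receptor and GIRK channels, plated at 15,000 cells/well overnight, then loaded with BTC-AM (1.7 µM) for 1 h at room temperature. Vehicle or compound at 10 µM final was added, and 2.5 min later a full glutamate concentration-response was given in thallium-containing buffer. Thallium flux was read by fluorescence and the leftward or rightward shift of the glutamate curve recorded.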

Data set [6] concerns the target Metabotropic glutamate receptor 3 (Rattus norvegicus) (UniProt P31422). Nature of the data set: Positive allosteric modulation in rat mGluR3 receptor expressed in HEK293 cells assessed as effect on thallium flux at 10 uM relative to glutamate. The format is cell-based. Put shortly:
as §2

Data set [7] addresses Metabotropic glutamate receptor 6 (Rattus norvegicus) (UniProt P35349). Nature of the data set: Positive allosteric modulation in rat mGluR6 receptor expressed in HEK293 cells assessed as effect on thallium flux at 10 uM relative to glutamate. It counts as cell-based.
Data set [8] can be described thus: AUC in Sprague-Dawley rat plasma at 10 mg/kg, sc. The format is ADME, organism-based. The arrangement: dose 10 mg/kg, route subcutaneous.
Data set [9] relates to Plasma. Nature of the data set: Cmax in Sprague-Dawley rat plasma at 10 mg/kg, sc. As to conditions: in vivo. The format is ADME, organism-based. The arrangement: dose 10 mg/kg, route subcutaneous. In a few lines:
(§3)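 Rats dosed subcutaneously at 10 mg/kg as a 10% tween 80 microsuspension. […] In vivo samples were quantified by LC/MS/MS (ESI, positive-mode MRM) after gradient elution on a C18 column.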

Data set [10] deals with Plasma. Nature of the data set: AUC in Sprague-Dawley rat brain at 10 mg/kg, sc. It counts as ADME, organism-based. On the set-up: dose 10 mg/kg, route subcutaneous. As to conditions: in vivo.
Data set [11] in a line: Cmax in Sprague-Dawley rat brain at 10 mg/kg, sc. The format is ADME, organism-based. On the set-up: dose 10 mg/kg, route subcutaneous. In a few lines:
as §3

Data set [12] in a line: in vivo. To be noted: Sprague-Dawley, rat, brain/plasma, iv, 1 mg/kg.
Data set [13] can be described thus: in vivo. As to conditions: Sprague-Dawley, rat, sc, 10 mg/kg.
Data set [14] addresses Metabotropic glutamate receptor 1 (Rattus norvegicus) (UniProt P23385). Nature of the data set: Positive allosteric modulation in rat mGluR1 receptor expressed in HEK293 cells assessed as effect on calcium mobilization at 10 uM relative to glutamate.
The target in data set [15] is Metabotropic glutamate receptor 5 (Rattus norvegicus) (UniProt P31424). Nature of the data set: Positive allosteric modulation in rat mGluR5 receptor expressed in HEK293 cells assessed as effect on calcium mobilization at 10 uM relative to glutamate.
Sequence of Metabotropic glutamate receptor 5 (Rattus norvegicus) (P31424 21-1203 limits assumed): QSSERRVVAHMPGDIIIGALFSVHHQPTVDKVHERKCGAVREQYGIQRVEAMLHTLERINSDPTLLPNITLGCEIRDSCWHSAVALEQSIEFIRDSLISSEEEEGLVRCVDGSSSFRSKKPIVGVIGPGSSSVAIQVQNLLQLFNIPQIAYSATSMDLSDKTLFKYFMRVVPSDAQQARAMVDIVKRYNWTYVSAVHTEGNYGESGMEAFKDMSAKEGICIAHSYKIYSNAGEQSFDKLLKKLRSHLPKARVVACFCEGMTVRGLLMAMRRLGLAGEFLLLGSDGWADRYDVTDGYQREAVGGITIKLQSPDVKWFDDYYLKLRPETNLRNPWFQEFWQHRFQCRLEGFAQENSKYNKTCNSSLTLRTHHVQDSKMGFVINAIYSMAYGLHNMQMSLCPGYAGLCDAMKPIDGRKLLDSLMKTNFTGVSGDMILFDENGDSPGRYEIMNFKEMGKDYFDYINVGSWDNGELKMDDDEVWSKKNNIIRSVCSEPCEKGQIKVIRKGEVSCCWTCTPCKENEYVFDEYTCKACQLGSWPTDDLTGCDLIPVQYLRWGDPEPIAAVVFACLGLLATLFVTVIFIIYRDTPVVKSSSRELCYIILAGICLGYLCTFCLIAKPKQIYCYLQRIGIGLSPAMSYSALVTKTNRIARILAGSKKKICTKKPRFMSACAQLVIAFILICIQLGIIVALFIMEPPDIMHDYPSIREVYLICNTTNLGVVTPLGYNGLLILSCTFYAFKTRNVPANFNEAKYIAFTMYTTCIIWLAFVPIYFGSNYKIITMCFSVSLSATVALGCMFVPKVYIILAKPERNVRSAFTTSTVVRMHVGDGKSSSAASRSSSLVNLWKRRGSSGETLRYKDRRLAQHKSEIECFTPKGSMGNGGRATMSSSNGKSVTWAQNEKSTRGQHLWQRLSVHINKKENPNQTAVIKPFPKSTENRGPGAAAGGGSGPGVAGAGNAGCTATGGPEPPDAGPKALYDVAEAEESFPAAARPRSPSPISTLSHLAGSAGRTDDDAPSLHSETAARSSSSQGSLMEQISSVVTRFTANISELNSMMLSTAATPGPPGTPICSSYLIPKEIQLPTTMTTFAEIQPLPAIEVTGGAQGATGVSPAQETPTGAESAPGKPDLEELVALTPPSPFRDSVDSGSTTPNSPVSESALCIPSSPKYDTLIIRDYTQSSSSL
The target in data set [16] is Metabotropic glutamate receptor 4 (Rattus norvegicus) (UniProt P31423). Nature of the data set: Positive allosteric modulation of rat mGluR4 expressed in CHO cells coexpressing Gqi5 assessed as potentiation of glutamate-induced calcium mobilization. It counts as functional, cell-based.
Data set [17] has as its target T1, Metabotropic glutamate receptor 4. Nature of the data set: Positive allosteric modulation of human mGluR4 expressed in CHO cells coexpressing Gqi5 assessed as calcium mobilization. As to conditions: read-out: EC50. The format is functional, cell-based.

The structures appear in SMILES notation. The source made the active and inactive calls. The calls are words filed in the database; no cut-off is given here.

T1 sequence (Q14833 whole entry): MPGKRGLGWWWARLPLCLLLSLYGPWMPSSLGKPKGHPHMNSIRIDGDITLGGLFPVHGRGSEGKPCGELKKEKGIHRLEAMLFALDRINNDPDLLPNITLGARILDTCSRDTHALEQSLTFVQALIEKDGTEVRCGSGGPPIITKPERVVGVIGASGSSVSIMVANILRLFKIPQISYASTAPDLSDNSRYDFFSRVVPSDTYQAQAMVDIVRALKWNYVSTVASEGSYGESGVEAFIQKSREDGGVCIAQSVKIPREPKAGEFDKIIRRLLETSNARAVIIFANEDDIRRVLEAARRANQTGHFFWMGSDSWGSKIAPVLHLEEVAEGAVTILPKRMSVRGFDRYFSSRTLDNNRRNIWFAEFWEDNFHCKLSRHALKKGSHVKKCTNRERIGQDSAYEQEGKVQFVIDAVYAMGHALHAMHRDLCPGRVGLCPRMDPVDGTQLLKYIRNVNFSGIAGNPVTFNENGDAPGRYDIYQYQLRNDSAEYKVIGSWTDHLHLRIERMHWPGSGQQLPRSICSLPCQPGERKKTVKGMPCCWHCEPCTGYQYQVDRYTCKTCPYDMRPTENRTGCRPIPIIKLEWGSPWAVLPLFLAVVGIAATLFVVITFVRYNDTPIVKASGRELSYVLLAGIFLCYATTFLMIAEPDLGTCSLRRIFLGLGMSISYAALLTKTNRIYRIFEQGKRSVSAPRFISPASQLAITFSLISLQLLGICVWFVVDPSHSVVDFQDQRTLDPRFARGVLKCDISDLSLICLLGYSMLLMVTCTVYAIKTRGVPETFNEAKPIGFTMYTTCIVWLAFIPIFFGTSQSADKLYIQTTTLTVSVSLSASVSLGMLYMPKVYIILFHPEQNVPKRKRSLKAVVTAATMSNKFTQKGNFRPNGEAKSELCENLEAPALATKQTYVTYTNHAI
Sequence of Cytochrome P450 2D6 (P10635 whole entry): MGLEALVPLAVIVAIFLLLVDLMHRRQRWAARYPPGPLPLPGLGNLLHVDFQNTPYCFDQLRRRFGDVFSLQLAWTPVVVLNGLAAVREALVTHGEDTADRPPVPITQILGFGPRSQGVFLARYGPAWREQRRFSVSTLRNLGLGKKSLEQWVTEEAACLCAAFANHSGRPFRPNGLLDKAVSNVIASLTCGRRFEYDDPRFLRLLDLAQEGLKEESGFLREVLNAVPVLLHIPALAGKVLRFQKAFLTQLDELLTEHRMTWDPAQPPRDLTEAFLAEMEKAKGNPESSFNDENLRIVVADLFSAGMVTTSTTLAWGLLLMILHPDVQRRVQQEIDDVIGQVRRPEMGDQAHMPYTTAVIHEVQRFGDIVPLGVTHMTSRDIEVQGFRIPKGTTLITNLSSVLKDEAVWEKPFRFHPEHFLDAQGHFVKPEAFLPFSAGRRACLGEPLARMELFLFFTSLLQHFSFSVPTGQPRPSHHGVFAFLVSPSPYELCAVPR
Sequence of Cytochrome P450 2C9 (P11712 whole entry): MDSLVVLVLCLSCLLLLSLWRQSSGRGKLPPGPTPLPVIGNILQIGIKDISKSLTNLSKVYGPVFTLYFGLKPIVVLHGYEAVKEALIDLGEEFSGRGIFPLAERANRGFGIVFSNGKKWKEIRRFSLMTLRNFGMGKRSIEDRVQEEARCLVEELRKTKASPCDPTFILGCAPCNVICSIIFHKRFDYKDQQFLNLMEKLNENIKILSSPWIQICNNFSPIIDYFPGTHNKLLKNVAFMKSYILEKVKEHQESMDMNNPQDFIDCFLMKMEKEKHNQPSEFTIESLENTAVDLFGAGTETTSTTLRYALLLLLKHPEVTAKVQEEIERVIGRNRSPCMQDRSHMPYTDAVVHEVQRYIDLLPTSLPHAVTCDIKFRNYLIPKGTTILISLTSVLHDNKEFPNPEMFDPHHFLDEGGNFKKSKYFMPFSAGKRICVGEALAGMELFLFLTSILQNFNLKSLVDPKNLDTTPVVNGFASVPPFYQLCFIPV
Sequence of Metabotropic glutamate receptor 4 (Rattus norvegicus, UniProt P31423) (P31423 whole entry): as the sequence (P31423 whole entry) above

With `O=C(Nc1ccc(NC(=O)c2ccccc2Cl)c(Cl)c1)c1ccccn1`, the values for the Activity in data set [1] and in data set [2] were 77.9% and 128%, respectively. Moreover, the concentration giving a half-maximal response (EC50) in [3] worked out at 570 nM. Also, the fraction unbound in data set [4] was < 0.005. Besides, the INH at Cytochrome P450 1A2 was > 30 µM; on Cytochrome P450 2C9, 11.8 µM; at Cytochrome P450 3A4 it was > 30 µM; on Cytochrome P450 2D6 it was 13.1 µM. Moreover, the outcome in data set [5], in data set [6], in data set [7], in data set [14] and in [15] was inactive. Besides, in data set [8], the AUC(0-t) is 658 ng·h/mL. Also, the Cmax in the data set on Plasma [9] was determined as 198.1 ng/mL; in [11], 163 ng/g. The compound further had an AUC in the data set on Plasma [10] of 681 ng·h/g. In the data set “in vivo [12]”, the Kp is 1.04. Besides, in “in vivo [13]”, the Tmax came out at 30 min.

For the compound `Cc1ccccc1C(=O)Nc1ccc(NC(=O)c2ccccn2)cc1Cl`, the fold change (FC) in data set [16] stood at 9.6. The Activity in [1] amounted to 72.5%; in [2], 123%. Besides, the half-maximal effective concentration (EC50) in [17] was 958 nM; in data set [3], 915 nM. The fraction unbound in data set [4] was < 0.005. In addition, the INH on Cytochrome P450 1A2 is > 10 µM; at Cytochrome P450 2C9, 14.1 µM; at Cytochrome P450 3A4, > 30 µM; at Cytochrome P450 2D6 it was 12 µM. Moreover, the area under the curve AUC(0-t) in data set [8] stood at 766 ng·h/mL. The peak concentration (Cmax) in the data set on Plasma [9] amounted to 219.2 ng/mL; in data set [11] it was 59.4 ng/g. The AUC in the data set with Plasma [10] was 155.4 ng·h/g. In addition, the time of peak concentration (Tmax) in “in vivo [13]” stood at 30 min.
